In ChEMBL document CHEMBL1157729, “Structure-activity relationship and mechanism of action studies of manzamine analogues for the control of neuroinflammation and cerebral infections” (J Med Chem, 2010):
pIC50: −log10 of the molar value. ≈ marks a conversion by molar mass, not a printed value.

Experiments:
[1] = system: Plasmodium falciparum; assay: Antiplasmodial activity against chloroquine-sensitive Plasmodium falciparum D6 after 72 hrs by LDH assay; format: functional, organism-based
[2] = system: Cryptococcus neoformans; assay: Antifungal activity against Cryptococcus neoformans ATCC 90113; format: functional, organism-based
How it was run: (§1)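 Broth microdilution per modified CLSI method; samples serially diluted in 20% DMSO/saline, tested in duplicate; inocula set by OD630 of suspensions in incubation broth; growth read at 630 nm before and after incubation; amphotericin B drug control.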

[3] = system: Mycobacterium intracellulare; assay: Antimycobacterial activity against Mycobacterium intracellular ATCC 23068; format: functional, organism-based
How it was run: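 Modified Franzblau method; samples serially diluted in 20% DMSO/saline, tested in duplicate; inoculum set by OD630; fluorescence read at 544ex/590em before and after incubation; ciprofloxacin drug control.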

[4] = system: Vero; assay: Cytotoxicity against african green monkey Vero cells up to 4.6 ug/mL after 48 hrs by neutral red assay; format: cell-based; settings: chlorocebus sabaeus
How it was run: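 Vero cells were seeded at 25,000 cells/well and incubated for 24 h, then exposed to serially diluted samples for 48 h. Viable cells were counted by Neutral Red assay, with doxorubicin as positive control. IC50 was taken from dose-response curves.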

[5] = system: Mycobacterium tuberculosis; assay: Antimycobacterial activity against Mycobacterium tuberculosis H37Rv; format: functional, organism-based
[6] = system: Candida albicans; assay: Antifungal activity against Candida albicans ATCC 90028; format: functional, organism-based; how it was run: as §1
[7] = system: Plasmodium falciparum; assay: Antiplasmodial activity against chloroquine-resistant Plasmodium falciparum W2 after 72 hrs by LDH assay; format: functional, organism-based
[8] = Antineuroinflammatory activity in LPS-stimulated rat neonatal microglia assessed as drug level causing 50% PMA-induced LDH release preincubated 15 mins prior to PMA challenge measured after 70 mins; format: functional
How it was run: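 Neonatal rat microglia (2 × 10^5/well) primed with E. coli LPS 0.3 ng/mL for 17 h at 35.9 °C, washed with HBSS, given compound (0.01–10 μM) or DMSO 15 min, then PMA 1 μM; LDH read spectrophotometrically after 70 min; LDH50 relative to Triton X-100 (0.1%) release; duplicates.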

[9] = Antineuroinflammatory activity in LPS-stimulated rat neonatal microglia assessed as inhibition of PMA-induced superoxide anion production preincubated 15 mins prior to PMA challenge measured after 70 mins; format: functional, cell-based
[10] = Antineuroinflammatory activity in LPS-stimulated rat neonatal microglia assessed as inhibition of PMA-induced TXB2 production preincubated 15 mins prior to PMA challenge measured after 70 mins; format: functional, cell-based
[11] = Plasmodium falciparum, D6, 72 h, read-out: IC50
[12] = Plasmodium falciparum, W2, 72 h, read-out: IC50

## CC[C@@]1(O)CCCN2[C@@H](CC1)C[C@]13CN4CCCC/C=C\CC[C@](O)(C=C(c5nccc6c5[nH]c5c(O)cccc56)[C@@H]1CC4)[C@H]23
[1]; [11]
  IC50: 0.077 µg/mL (≈ 0.126 µM)
[2]
  IC50: 6 µg/mL (≈ 9.82 µM)
[3]
  IC50: 0.25 µg/mL (≈ 0.409 µM)
[4]
  Activity: Non-toxic
[5]
  MIC: 1.9 µg/mL (≈ 3.11 µM)
[6]
  IC50: 2.5 µg/mL (≈ 4.09 µM)

## Oc1cccc2c1[nH]c1c(C3=C[C@@]4(O)CC/C=C\CCCCN5CC[C@@H]3[C@]3(C[C@@H]6CC[C@H](O)CCCN6[C@H]34)C5)nccc12
[1]
  IC50: Not Active
[7]
  IC50: Not Active
[2]
  IC50: 10 µg/mL (≈ 17.2 µM)
[3]
  IC50: 1.5 µg/mL (≈ 2.57 µM)
[4]
  Activity: Non-toxic
[5]
  MIC: 1.7 µg/mL (≈ 2.92 µM)
[6]
  IC50: 15 µg/mL (≈ 25.7 µM)

## COC(=O)CCCCn1c2ccccc2c2ccnc(C3=C[C@@]4(O)CC/C=C\CCCCN5CC[C@@H]3[C@]3(C[C@@H]6/C=C\C(=O)CCCN6[C@H]34)C5)c21
[1]; [11]
  IC50: 2 µg/mL (≈ 2.95 µM)
[7]; [12]
  IC50: 2 µg/mL (≈ 2.95 µM)
[2]
  IC50: 15 µg/mL (≈ 22.2 µM)
[3]
  IC50: 20 µg/mL (≈ 29.5 µM)
[4]
  Activity: Non-toxic
[6]
  IC50: > 20 µg/mL

## CN1CCc2c([nH]c3ccccc23)C1C1=C[C@@]2(O)CC/C=C\CCCCN3CC[C@@H]1[C@]1(C[C@@H]4/C=C\CCCCN4[C@H]12)C3 (stereo partly specified)
[1]; [11]
  IC50: 0.31 µg/mL (≈ 0.547 µM)
[7]; [12]
  IC50: 0.44 µg/mL (≈ 0.776 µM)
[2]
  IC50: 6 µg/mL (≈ 10.6 µM)
[8]
  Activity: 8 µM
[9]
  pIC50: < 5.00
[3]
  IC50: 0.7 µg/mL (≈ 1.23 µM)
[4]
  Activity: Non-toxic
[5]
  MIC: > 64 µg/mL
[10]
  pIC50: 4.91
[6]
  IC50: > 20 µg/mL

## O=C1CC[C@H]2C[C@]34CN5CCCC/C=C\CC[C@](O)(C=C(c6nccc7c6[nH]c6c(O)cccc67)[C@@H]3CC5)[C@@H]4N2CC/C1=C/c1ccc(F)cc1
[1]
  IC50: Not Active
[7]
  IC50: Not Active
[2]
  IC50: > 20 µg/mL
[3]
  IC50: > 20 µg/mL
[4]
  Activity: Non-toxic
[6]
  IC50: > 20 µg/mL

## COc1ccc(/C=C2/CCN3[C@@H](CCC2=O)C[C@]24CN5CCCC/C=C\CC[C@](O)(C=C(c6nccc7c6[nH]c6c(O)cccc67)[C@@H]2CC5)[C@H]34)cc1OC
[1]
  IC50: Not Active
[7]
  IC50: Not Active
[2]
  IC50: > 20 µg/mL
[3]
  IC50: > 20 µg/mL
[4]
  Activity: Non-toxic
[5]
  MIC: > 64 µg/mL
[6]
  IC50: > 20 µg/mL

## O=C1CC[C@H]2C[C@]34CN5CCCC/C=C\CC[C@](O)(C=C(c6nccc7c6[nH]c6c(O)cccc67)[C@@H]3CC5)[C@@H]4N2CC/C1=C/c1c(Cl)cccc1Cl
[1]
  IC50: Not Active
[7]
  IC50: Not Active
[2]
  IC50: > 20 µg/mL
[3]
  IC50: > 20 µg/mL
[4]
  Activity: Non-toxic
[5]
  MIC: > 64 µg/mL
[6]
  IC50: > 20 µg/mL

## CC(=O)Oc1cccc2c1[nH]c1c(C3=C/C4=C/C/C=C\CCCCN5CC[C@@H]3[C@]3(C[C@@H]6/C=C\CCCCN6[C@@H]43)C5)nccc12
[1]; [11]
  IC50: 2.5 µg/mL (≈ 4.25 µM)
[7]; [12]
  IC50: 3.8 µg/mL (≈ 6.45 µM)
[2]
  IC50: > 20 µg/mL
[3]
  IC50: 10 µg/mL (≈ 17 µM)
[5]
  MIC: > 64 µg/mL
[6]
  IC50: > 20 µg/mL

## COc1ccc(/C=C2/CCN3[C@@H](CCC2=O)C[C@]24CN5CCCC/C=C\CC[C@](O)(C=C(c6nccc7c6[nH]c6c(O)cccc67)[C@@H]2CC5)[C@H]34)cc1
[1]
  IC50: Not Active
[7]
  IC50: Not Active
[2]
  IC50: > 20 µg/mL
[3]
  IC50: > 20 µg/mL
[4]
  Activity: Non-toxic
[5]
  MIC: > 64 µg/mL
[6]
  IC50: > 20 µg/mL

## N/N=C1/CCCN2[C@@H](CC1)C[C@]13CN4CCCC/C=C\CC[C@](O)(C=C(c5nccc6c5[nH]c5c(O)cccc56)[C@@H]1CC4)[C@H]23
[7]; [12]
  IC50: 0.038 µg/mL (≈ 0.0639 µM)
[2]
  IC50: 1 µg/mL (≈ 1.68 µM)
[3]
  IC50: 0.09 µg/mL (≈ 0.151 µM)
[4]
  Activity: Non-toxic
[5]
  MIC: 1.9 µg/mL (≈ 3.19 µM)
[6]
  IC50: > 20 µg/mL

## O=C1CC[C@H]2C[C@]34CN5CCCC/C=C\CC[C@](O)(C=C(c6nccc7c6[nH]c6c(O)cccc67)[C@@H]3CC5)[C@@H]4N2CC/C1=C/c1ccc([N+](=O)[O-])cc1
[1]
  IC50: Not Active
[7]
  IC50: Not Active
[2]
  IC50: > 20 µg/mL
[3]
  IC50: > 20 µg/mL
[4]
  Activity: Non-toxic
[5]
  MIC: > 64 µg/mL
[6]
  IC50: > 20 µg/mL

## CCCCCCCCCCCCn1c2ccccc2c2ccnc(C3=C[C@@]4(O)CC/C=C\CCCCN5CC[C@@H]3[C@]3(C[C@@H]6/C=C\CCCCN6[C@H]34)C5)c21
[1]
  IC50: Not Active
[7]
  IC50: Not Active
[2]
  IC50: > 20 µg/mL
[3]
  IC50: > 20 µg/mL
[4]
  Activity: Non-toxic
[6]
  IC50: > 20 µg/mL
